One series deals with Streptococcus pyogenes. Description: Antimicrobial activity against Streptococcus pyogenes by broth microdilution method. The format is functional. The essentials:
(§1)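 Broth microdilution following CLSI guidelines. Values under 12.5 μM are averages of three or more replicates.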
A general note: In broth dilution the organism is exposed to a series of concentrations in liquid medium.

Series [1] concerns Staphylococcus aureus. In words: Antimicrobial activity against methicillin-sensitive Staphylococcus aureus by broth microdilution method. Format: functional. In a few lines:
as §1

The test system of series [2] is Escherichia coli. Description: Antimicrobial activity against tolC-deficient Escherichia coli by broth microdilution method. Format: functional. In a few lines:
as §1

A further series has as its system Streptococcus pneumoniae. Description: Antimicrobial activity against Streptococcus pneumoniae by broth microdilution method. The format is functional. In a few lines:
as §1

Series [3] has as its system Escherichia coli. In words: Antimicrobial activity against Escherichia coli by broth microdilution method. Format: functional. The essentials:
as §1

A short description of series [4]: Solubility of the compound. Format: physicochemical.
The subject of series [5] is Staphylococcus aureus. In words: Antimicrobial activity against methicillin-resistant and quinolone-resistant Staphylococcus aureus by broth microdilution method. Format: functional. In a few lines: as §1
In another series the test system is Haemophilus influenzae. Description: Antimicrobial activity against Haemophilus influenzae by broth microdilution method. Format: functional. In a few lines: as §1
The test system of series [6] is Staphylococcus aureus. Description: Antimicrobial activity against methicillin-sensitive Staphylococcus aureus by broth microdilution method in presence of 50% human serum. The format is functional. In a few lines: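 CLSI broth microdilution against methicillin-sensitive S. aureus, run with 50% human serum added to the medium to reflect plasma protein binding. Values under 12.5 μM are averages of three or more replicates.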

The nature of series [7]: Fraction unbound in human plasma at 10 uM after 16 hrs by LC-MS/MS analysis. The format is ADME, cell-free. In a few lines:
(§2)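 Compound at 10 μM in human, rat or mouse plasma, equilibrium dialysis against buffer at 37 °C for 16 h. Buffer and plasma concentrations measured by LC-MS/MS, and the free fraction taken from their ratio.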

The target in the next series is DNA gyrase (Escherichia coli, UniProt P0AES4+P0AES6). In words: Inhibition of Escherichia coli DNA gyrase using fluorescence-tagged DNA by fluorescenct polarization assay. The format is protein-complex assay. The essentials:
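E. coli DNA gyrase supercoiling assay. The read-out was differential binding of a fluorescence-tagged DNA to relaxed versus supercoiled DNA, giving IC50.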

Series [8] can be described thus: Bioavailability in rat at 3 mg/kg, iv or at 10 mg/kg, po by LC-MS/MS method. Format: ADME, organism-based. The following applies: in vivo. The essentials:
(§3)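 Male mice (CD-1) or male Wistar Hannover rats, three per experiment, given a 15 min iv infusion at 3 mg/kg or oral dosing at 10 mg/kg. Vehicle was DMA:TEG:saline 40/40/20 for mice and meglumine/cyclodextrin for rats. Serial jugular blood was taken over 0–24 h, plasma analysed by LC-MS/MS, and a noncompartmental analysis used. Mean values are given.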

The nature of series [9]: Bioavailability in mouse at 3 mg/kg, iv or at 10 mg/kg, po by LC-MS/MS method. Format: ADME, organism-based. The following applies: in vivo. The essentials: as §3
Series [10] is described as follows: Fraction unbound in mouse plasma at 10 uM after 16 hrs by LC-MS/MS analysis. Format: ADME, cell-free. In a few lines: as §2
The nature of series [11]: Clearance in mouse at 3 mg/kg, iv or at 10 mg/kg, po by LC-MS/MS method. Format: ADME, organism-based. The conditions noted are these: in vivo. In a few lines:
as §3

A short description of series [12]: Clearance in rat at 3 mg/kg, iv or at 10 mg/kg, po by LC-MS/MS method. Format: ADME, organism-based. The following applies: in vivo. In a few lines: as §3
The nature of series [13]: Fraction unbound in rat plasma at 10 uM after 16 hrs by LC-MS/MS analysis. Format: ADME, cell-free. The essentials: as §2

Here are results for 8 compounds from ChEMBL document CHEMBL3352584, “Novel DNA gyrase inhibiting spiropyrimidinetriones with a benzisoxazole scaffold: SAR and in vivo characterization” (J Med Chem, 2014).

In brackets after ≈: the same amount, converted by molar mass.

Turning to `Cc1noc2c(F)c3c(cc12)CC1(C(=O)NC(=O)NC1=O)C1C(C)CC(C)CN31` (racemic), the MIC in the series on Streptococcus pyogenes is 200 µM (≈ 80.1 µg/mL); in the series on Staphylococcus aureus [1], 25 µM (≈ 10 µg/mL); in the series with Escherichia coli [2], 6.2 µM (≈ 2.48 µg/mL); in the series with Streptococcus pneumoniae it was 100 µM (≈ 40 µg/mL); in the series on Escherichia coli [3], 50 µM (≈ 20 µg/mL); against Staphylococcus aureus [5], 25 µM (≈ 10 µg/mL). Also, the MIC against Haemophilus influenzae is more than 200 µM; in the series with Staphylococcus aureus [6], 50 µM. The compound also showed a solubility in [4] of less than 1 µM. This compound also came in with a fraction unbound at 16 h, 10 µM in series [7] of less than 0.01. This compound gave a concentration for half-maximal inhibition (IC50) against DNA gyrase of 340 nM.
As for `Cc1noc2c(F)c3c(cc12)CC1(C(=O)NC(=O)NC1=O)[C@@H]1[C@@H](C)O[C@H](C)CN31`, the MIC in the series on Streptococcus pyogenes is 200 µM (≈ 80.5 µg/mL); against Staphylococcus aureus [1] it was 25 µM (≈ 10.1 µg/mL); in the series on Escherichia coli [2] it was 1.6 µM (≈ 0.644 µg/mL); in the series on Streptococcus pneumoniae it was 100 µM (≈ 40.2 µg/mL); against Escherichia coli [3], more than 200 µM; in the series with Staphylococcus aureus [5] it was 50 µM (≈ 20.1 µg/mL). This compound also returned an MIC in the series with Haemophilus influenzae of 25 µM (≈ 10.1 µg/mL). In series [4], this compound had a solubility of 190 µM (≈ 76.5 µg/mL). The unbound share (fraction unbound) at 16 h, 10 µM in [7] is 0.082. For the same compound, on DNA gyrase, 13000 nM corresponded to half-maximal inhibition (IC50).
For the compound `Cc1noc2c(F)c3c(cc12)CC1(C(=O)NC(=O)NC1=O)[C@@H]1[C@@H](C)O[C@@H](C)CN31`, the MIC was more than 200 µM in the series with Staphylococcus aureus [1]; 50 µM (≈ 20.1 µg/mL) against Escherichia coli [2]; more than 200 µM in the series with Streptococcus pneumoniae; more than 200 µM against Escherichia coli [3]; more than 200 µM against Staphylococcus aureus [5]; more than 200 µM in the series on Haemophilus influenzae. In addition, the solubility in [4] is more than 1000 µM. This compound had a fraction unbound at 16 h, 10 µM in series [7] of 0.035. Besides, on DNA gyrase, the half-inhibitory concentration (IC50) was more than 83000 nM.
For the compound `CC1CN2c3c(cc4c(C(C)(C)C)noc4c3F)CC3(C(=O)NC(=O)NC3=O)C2C(C)O1` (racemic), the MIC was 50 µM (≈ 22.2 µg/mL) in the series with Streptococcus pyogenes; 18 µM (≈ 8 µg/mL) against Staphylococcus aureus [1]; 3.1 µM (≈ 1.38 µg/mL) with Escherichia coli [2]; 200 µM (≈ 88.9 µg/mL) with Streptococcus pneumoniae; more than 200 µM in the series with Escherichia coli [3]; 18 µM (≈ 8 µg/mL) in the series on Staphylococcus aureus [5]. The MIC in the series with Haemophilus influenzae stood at 200 µM (≈ 88.9 µg/mL). The compound further displayed a solubility in series [4] of 770 µM (≈ 342 µg/mL). The fraction unbound at 16 h, 10 µM in series [7] came out at 0.042. The midpoint of inhibition against DNA gyrase, the IC50, lay at 4000 nM.
On to `COCc1noc2c(F)c3c(cc12)CC1(C(=O)NC(=O)NC1=O)C1C(C)OC(C)CN31` (racemic), for which the MIC in the series on Streptococcus pyogenes is 6.2 µM (≈ 2.68 µg/mL); against Staphylococcus aureus [1] it was 3.1 µM (≈ 1.34 µg/mL); against Escherichia coli [2] it was not above 0.2 µM; against Streptococcus pneumoniae, 12 µM (≈ 5.19 µg/mL); in the series on Escherichia coli [3] it was 200 µM (≈ 86.5 µg/mL); in the series with Staphylococcus aureus [5], 6.2 µM (≈ 2.68 µg/mL). Moreover, the MIC with Haemophilus influenzae was found to be 12 µM (≈ 5.19 µg/mL). In series [4], this compound came in with a solubility of 180 µM (≈ 77.8 µg/mL). This compound showed a fraction unbound at 16 h, 10 µM in series [7] of 0.096. This compound returned an IC50 against DNA gyrase of 1600 nM.
Take `O=C(O)c1cn(C2CC2)c2cc(N3CCNCC3)c(F)cc2c1=O` [CIPROFLOXACIN]: the MIC against Streptococcus pyogenes was 1.5 µM (≈ 0.497 µg/mL); against Staphylococcus aureus [1], 0.91 µM (≈ 0.302 µg/mL); in the series on Escherichia coli [2] it was less than 0.1 µM; against Streptococcus pneumoniae, 1.5 µM (≈ 0.497 µg/mL); in the series with Escherichia coli [3] it was 0.06 µM (≈ 0.0199 µg/mL); in the series on Staphylococcus aureus [5] it was 96 µM (≈ 31.8 µg/mL). For the same compound, the MIC with Haemophilus influenzae is less than 0.1 µM.
As for `COc1noc2c(F)c3c(cc12)CC1(C(=O)NC(=O)NC1=O)[C@H]1[C@H](C)O[C@H](C)CN31`, the MIC in the series on Streptococcus pyogenes is 6.2 µM (≈ 2.59 µg/mL); against Staphylococcus aureus [1], 3.1 µM (≈ 1.3 µg/mL); against Escherichia coli [2], not above 0.2 µM; against Streptococcus pneumoniae it was 25 µM (≈ 10.5 µg/mL); with Escherichia coli [3], 200 µM (≈ 83.7 µg/mL); against Staphylococcus aureus [5], 3.1 µM (≈ 1.3 µg/mL). Further, in the series on Haemophilus influenzae, the MIC was 3.1 µM (≈ 1.3 µg/mL). Besides, the concentration in solution in series [4] (solubility) came to 510 µM (≈ 213 µg/mL). This compound also returned a free fraction (fraction unbound) at 16 h, 10 µM in series [7] of 0.09. The same compound returned an IC50 against DNA gyrase of 970 nM.
As to `C[C@@H]1CN2c3c(cc4c(C(F)F)noc4c3F)CC3(C(=O)NC(=O)NC3=O)[C@H]2[C@H](C)O1`, the MIC in the series on Streptococcus pyogenes was 1.2 µM (≈ 0.526 µg/mL); in the series with Staphylococcus aureus [1], 0.39 µM (≈ 0.171 µg/mL); against Escherichia coli [2], not above 0.2 µM; with Streptococcus pneumoniae it was 3.1 µM (≈ 1.36 µg/mL); with Escherichia coli [3] it was 25 µM (≈ 11 µg/mL); against Staphylococcus aureus [5], 0.39 µM (≈ 0.171 µg/mL). Also, the MIC in the series with Haemophilus influenzae came out at 0.62 µM (≈ 0.272 µg/mL); in the series on Staphylococcus aureus [6], 3.1 µM. Further, the results for the bioavailability in [8] and in series [9] were 87% and 95%, respectively. The fraction unbound at 16 h, 10 µM in series [10] was 0.044; in series [7] it was 0.028; in series [13], 0.043. This compound had a solubility in [4] of more than 1000 µM. In addition, the clearance was found to be 47 mL/min/kg in series [11] and 1 mL/min/kg in [12]. The compound further showed an IC50 against DNA gyrase of 480 nM.

The solubility is how much of the substance goes into solution per volume. Lower therefore signals a poorly soluble substance. In general, fraction unbound refers to free concentration divided by total concentration. As a reminder, the IC50 is the concentration that gives 50% inhibition. Read a high IC50 as lower potency. As a reminder, the bioavailability is dose-corrected exposure relative to a reference, in per cent.
